According to PubChem BioAssay:

Assay: S. cerevisiae growth inhibition in restrictive medium, OD615, pilot screen, restrictive growth control, yeast lifespan reduction project (AID 706);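 note: modified DeaD lifespan yeast strain shifted to restrictive glucose medium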
Settings: OD615, 48 h, at 10 µM, stronger effect = higher value;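 active = growth inhibition above a set limit, 3 SD over mean compound inhibition, in both replicates (cut at about 43% in these data); inconclusive = above the limit in only one replicate; inactive = at or below the limit in both replicates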
Summary of the method: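 System: Engineered S. cerevisiae DeaD strain | Buffer or medium: Glucose-based CSMM-D restrictive medium | Schedule: 4 h pre-incubation, 48 h exposure at 30 °C | Technique: Optical density at 615 nm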

Growth inhibition, inactive:
Cc1oc(-c2cccs2)nc1CS(=O)CC(=O)NCCc1ccccc1 (stereo unspecified) 34.7%
CCN(CC)C(=O)C1CCCN(C/C=C/c2ccccc2)C1 (stereo unspecified) -9.31%
c1ccc(Cn2c(CSc3nnnn3-c3ccccc3)nc3ccccc32)cc1 5.56%
COc1ccc(-c2cn3c(C)c(C(=O)NC(C)(C)C)sc3n2)cc1 -9.73%
C/C=C/Cn1c(N(C)Cc2ccccc2)nc2c1c(=O)[nH]c(=O)n2C -23.1%
CCC1CC(C)(C(=O)Nc2ccc(S(N)(=O)=O)cc2)OC1=O (stereo unspecified) 3.6%
Cc1cccn2cc(-c3ccc(F)cc3)nc12 15.1%
CC1CCCCN1C(=O)c1ccccc1NC(=O)c1ccco1 (stereo unspecified) -14.8%
COCCNS(=O)(=O)c1ccc(C2CNC(=O)C2)cc1 (stereo unspecified) -6.89%
COc1cccc(OCC(=O)N(Cc2nc(-c3ccc(Cl)cc3)no2)C(C)C)c1 -2.81%
COC(=O)C1C(=O)c2c([nH]c(C(=O)OC3CCCC3C)c2C)CC1C (stereo unspecified) -2.27%
O=C(Cn1c(S(=O)(=O)Cc2ccccc2)nc2ccccc21)N1CCCCC1 2.88%
COc1ccc(Cl)cc1NC(=O)CSc1nnc(Cn2c(=O)sc3ccccc32)n1C -14.1%
Cc1cc(C)c(C)c(OCC(=O)NCCN(C)C)c1 -3.56%
COC(=O)c1ccc(C2C(C(C)=O)=C(C)Nc3ncnn32)cc1 (stereo unspecified) 9.82%
CCOC(=O)Cn1c(=O)oc2cc(S(=O)(=O)Nc3c(C)cc(C)cc3C)ccc21 -14.1%
